Assay results reported in ChEMBL document CHEMBL1149894, “Glycosidic constituents of the tubers of Gymnadenia conopsea” (J Nat Prod, 2008).
Active and inactive are the calls of the source. The calls are words filed in the database; no cut-off is given here.

Assays:
[1] = target: T1, Acetylcholinesterase (Rattus norvegicus) (UniProt P37136); assay: Inhibition of rat brain AChE at 10 uM by Ellman method
T1 sequence (whole entry): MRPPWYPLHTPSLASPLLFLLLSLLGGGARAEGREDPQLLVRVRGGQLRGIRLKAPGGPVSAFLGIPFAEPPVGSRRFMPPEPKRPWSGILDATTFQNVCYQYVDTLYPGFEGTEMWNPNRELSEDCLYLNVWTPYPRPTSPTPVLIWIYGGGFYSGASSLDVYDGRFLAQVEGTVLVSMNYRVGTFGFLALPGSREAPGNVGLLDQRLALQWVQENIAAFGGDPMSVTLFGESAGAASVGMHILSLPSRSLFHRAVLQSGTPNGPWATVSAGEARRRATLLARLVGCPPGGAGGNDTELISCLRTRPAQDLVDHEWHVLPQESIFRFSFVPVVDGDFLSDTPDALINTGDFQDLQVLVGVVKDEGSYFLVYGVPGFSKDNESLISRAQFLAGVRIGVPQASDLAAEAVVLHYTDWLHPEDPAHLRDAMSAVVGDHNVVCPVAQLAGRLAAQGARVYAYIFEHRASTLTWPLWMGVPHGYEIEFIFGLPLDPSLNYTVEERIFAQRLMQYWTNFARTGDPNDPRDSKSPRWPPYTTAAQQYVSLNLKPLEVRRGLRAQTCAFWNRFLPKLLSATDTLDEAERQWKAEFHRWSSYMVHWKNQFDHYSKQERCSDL
Outline: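 Source: fresh rat brain homogenised in 9 volumes of ice-cold PBS, incubated with each test compound separately. Activity measured spectrophotometrically at 25 °C by the Ellman method; test compounds at 10^-5 M; donepezil as positive control; read as percent inhibition.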

[2] = target: T2, Amine oxidase [flavin-containing] B (Rattus norvegicus, UniProt P19643); assay: Inhibition of rat brain monoamine oxidase B at 10 uM
T2 sequence (P19643 whole entry): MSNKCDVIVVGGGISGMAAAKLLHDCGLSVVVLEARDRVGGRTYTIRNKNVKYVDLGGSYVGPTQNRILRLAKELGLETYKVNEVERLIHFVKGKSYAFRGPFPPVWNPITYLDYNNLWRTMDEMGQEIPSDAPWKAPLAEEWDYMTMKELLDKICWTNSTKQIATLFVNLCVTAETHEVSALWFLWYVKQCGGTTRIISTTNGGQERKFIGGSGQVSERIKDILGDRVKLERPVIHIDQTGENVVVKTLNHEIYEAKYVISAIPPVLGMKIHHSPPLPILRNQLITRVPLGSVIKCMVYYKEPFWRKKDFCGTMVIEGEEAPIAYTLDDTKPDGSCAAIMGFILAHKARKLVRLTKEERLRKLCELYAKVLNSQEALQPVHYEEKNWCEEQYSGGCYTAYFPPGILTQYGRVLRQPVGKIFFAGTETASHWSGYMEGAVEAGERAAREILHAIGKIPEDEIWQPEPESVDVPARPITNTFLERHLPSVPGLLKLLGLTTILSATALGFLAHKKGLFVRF
Outline: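 Fresh rat brain homogenized in 9-fold volume of ice-cold PBS and incubated separately with each compound at 10^-5 M. MAO-B activity was determined by quantifying the oxidation product of benzylamine substrate. Pargyline was the positive control. The value is reported as an inhibition rate.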

With CC(C)C[C@](O)(C(=O)OCc1ccc(O[C@@H]2O[C@H](CO)[C@@H](O)[C@H](O)[C@H]2O)cc1)[C@H](O)C(=O)OCc1ccc(O[C@@H]2O[C@H](CO[C@@H]3O[C@H](CO)[C@@H](O)[C@H](O)[C@H]3O)[C@@H](O)[C@H](O)[C@H]2O)cc1 the Activity [1] was “inactive” and the Activity [2] was “Not Active”.
COC(=O)[C@@H](O)[C@](O)(CC(C)C)C(=O)OCc1ccc(O[C@@H]2O[C@H](CO)[C@@H](O)[C@H](O)[C@H]2O)cc1 was tested, and the Activity [1] was “inactive” and the Activity [2] was “Not Active”.
With OCc1ccc(O[C@@H]2O[C@H](CO)[C@@H](O[C@H]3O[C@H](CO)[C@@H](O)[C@H](O)[C@H]3O)[C@H](O)[C@H]2O)cc1 the Activity [1] was “inactive” and the Activity [2] was “Not Active”.
CCOCc1ccc(O[C@@H]2O[C@H](CO)[C@@H](O)[C@H](O[C@@H]3O[C@H](CO)[C@@H](O)[C@H](O)[C@H]3O)[C@H]2O)cc1 was tested, and the Activity [1] was “inactive” and the Activity [2] was “Not Active”.
In the case of CC(C)C[C@](CC(=O)OCc1ccc(O[C@@H]2O[C@H](CO)[C@@H](O)[C@H](O)[C@H]2O)cc1)(O[C@@H]1O[C@H](CO)[C@@H](O)[C@H](O)[C@H]1O)C(=O)O, the Activity [1] is reported as “inactive” and the Activity [2] is reported as “Not Active”.
For OCc1ccc(O[C@@H]2O[C@H](CO)[C@@H](O)[C@H](O[C@@H]3O[C@H](CO)[C@@H](O)[C@H](O)[C@H]3O)[C@H]2O)cc1, the Activity [1] was “inactive” and the Activity [2] was “Not Active”.
In the case of CC(C)C[C@](O[C@@H]1O[C@H](CO)[C@@H](O)[C@H](O)[C@H]1O)(C(=O)OCc1ccc(O[C@@H]2O[C@H](CO)[C@@H](O)[C@H](O)[C@H]2O)cc1)C(O)C(=O)OCc1ccc(O[C@@H]2O[C@H](CO)[C@@H](O[C@H]3O[C@H](CO)[C@@H](O)[C@H](O)[C@H]3O)[C@H](O)[C@H]2O)cc1 (stereo partly drawn), the Activity [1] is reported as “inactive” and the Activity [2] is reported as “Not Active”.
For OCc1ccc(O[C@@H]2O[C@H](CO)[C@@H](O[C@@H]3O[C@H](CO)[C@@H](O)[C@H](O)[C@H]3O)[C@H](O)[C@H]2O)cc1, the Activity [1] was “inactive” and the Activity [2] was “Not Active”.
In the case of CC(C)C[C@](O[C@@H]1O[C@H](CO)[C@@H](O)[C@H](O)[C@H]1O)(C(=O)OCc1ccc(O[C@@H]2O[C@H](CO)[C@@H](O)[C@H](O)[C@H]2O)cc1)[C@H](O)C(=O)OCc1ccc(O[C@@H]2O[C@H](CO)[C@@H](O)[C@H](O[C@@H]3O[C@H](CO)[C@@H](O)[C@H](O)[C@H]3O)[C@H]2O)cc1, the Activity [1] is reported as “inactive” and the Activity [2] is reported as “Not Active”.
